ChEMBL document CHEMBL5674890, “Selective inhibition of CBP/p300 HAT by A-485 results in suppression of lipogenesis and hepatic gluconeogenesis” (Cell Death Dis, 2020)

Assays:
Assay type in all cases: organism-based
Settings in all cases: in vivo, 168 h, time 1 weeks
[1] = Toxicity in C57BL/6 mouse supplemented with normal chow diet assessed as effect on body weight at 20 mg/kg/day, ip administered for 1 week
Procedure, shortened: (§1)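 Male C57BL/6 mice, 8 weeks old, on normal chow, 12 h light/dark, barrier housing. Dosed intraperitoneally 20 mg·kg−1·day−1 for 7 days alongside vehicle-injected controls. Body weight followed over treatment; food intake, VO2, VCO2, respiratory exchange ratio, and plasma total cholesterol and triglyceride recorded. Mean ± SEM, n = 5–9; t test, P < 0.05.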

[2] = Toxicity in C57BL/6 mouse supplemented with normal chow diet assessed as effect on food intake at 20 mg/kg/day, ip administered for 1 week; procedure, shortened: as §1
[3] = Toxicity in C57BL/6 mouse supplemented with normal chow diet assessed as effect on oxygen consumption at 20 mg/kg/day, ip administered for 1 week; procedure, shortened: as §1
[4] = Toxicity in C57BL/6 mouse supplemented with normal chow diet assessed as effect on carbon dioxide production at 20 mg/kg/day, ip administered for 1 week; procedure, shortened: as §1
[5] = Toxicity in C57BL/6 mouse supplemented with normal chow diet assessed as effect on respiratory exchange ratios at 20 mg/kg/day, ip administered for 1 week; procedure, shortened: as §1
[6] = Toxicity in C57BL/6 mouse supplemented with normal chow diet assessed as effect on plasma total cholesterol content at 20 mg/kg/day, ip administered for 1 week; procedure, shortened: as §1
[7] = Toxicity in C57BL/6 mouse supplemented with normal chow diet assessed as effect on triglyceride levels at 20 mg/kg/day, ip administered for 1 week; procedure, shortened: as §1

Measured: Activity

CNC(=O)Nc1ccc2c(c1)CC[C@@]21OC(=O)N(CC(=O)N(Cc2ccc(F)cc2)[C@@H](C)C(F)(F)F)C1=O
Non-Toxic: all assays above
